Data reported in ChEMBL document CHEMBL4390700, “Design, synthesis and antitumour and anti-angiogenesis evaluation of 22 moscatilin derivatives” (Bioorg Med Chem, 2019).
Active and inactive are the calls of the source. The rule behind the calls is not given here.

Key:
MDA-MB-231 = assay: Antiproliferative activity against human MDA-MB-231 cells incubated for 72 hrs by MTT assay; type: functional, cell-based; conditions: MDA-MB-231, 72 h
How it was run: (§1)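 5×10³ cells per well preincubated 12 h at 37 °C, 5% CO₂. Medium replaced with fresh medium containing compound at various concentrations, DMSO ≤0.1%, for 72 h at 37 °C. MTT 0.5 mg/mL final added for 2 h; formazan dissolved in DMSO, A570 read; viability expressed relative to untreated cells.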

MKN-45 = assay: Antiproliferative activity against human MKN45 cells incubated for 72 hrs by MTT assay; type: functional, cell-based; conditions: MKN-45, 72 h; how it was run: as §1
HCT-116 [1] = assay: Antiproliferative activity against human HCT116 cells incubated for 72 hrs by MTT assay; type: functional, cell-based; conditions: HCT-116, 72 h; how it was run: as §1
Danio rerio = organism: Danio rerio; assay: Anti-angiogenic activity in zebrafish-guided angiogenesis model assessed as reduction in inter-segmental blood vessels measured at 72 hpf by fluorescence microscopy; type: functional
How it was run: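 Tg(fli-1:EGFP) zebrafish embryos, dechorionated at 24 hpf, 20 per group, kept in embryo water containing compound at 28.5 °C for a further 48 h. All compounds screened first at 50 μM; active ones titrated for minimum effective dose. At 72 hpf embryos anesthetized in 0.016% tricaine and intersegmental vessels imaged by fluorescence microscopy. SU5416 positive control.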

A549 = assay: Antiproliferative activity against human A549 cells incubated for 72 hrs by MTT assay; type: functional, cell-based; conditions: A549, 72 h; how it was run: as §1
HepG2 = assay: Antiproliferative activity against human HepG2 cells incubated for 72 hrs by MTT assay; type: functional, cell-based; conditions: HepG2, 72 h; how it was run: as §1
HCT-116 [2] = assay: Induction of cell cycle arrest in human HCT116 cells assessed reduction in accumulation at G1 phase at 5 to 10 uM incubated for 48 hrs by propidium iodide staining based flow cytometry; type: functional
How it was run: (§2)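 2×10⁵ cells per well, adhered overnight, then treated 48 h at 5 or 10 μM. Cells fixed in cold 70% ethanol overnight, RNase A treated 30 min at 37 °C, PI stained 15 min at 4 °C. DNA content measured by flow cytometry; phase distribution compared with untreated control.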

HCT-116 [3] = assay: Induction of apoptosis in human HCT116 cells assessed as early apoptotic cells level at 5 uM incubated for 48 hrs by Annexin V-FITC and propidium iodide staining based flow cytometry; type: functional
How it was run: (§3)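 2×10⁵ cells per well, adhered overnight, then exposed 48 h to compound at 1, 5 or 10 μM. Annexin V-FITC/PI double staining, read by flow cytometry. Annexin V+/PI− counted as early apoptotic, Annexin V+/PI+ as late. Gambogic acid 1 μM comparator.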

HCT-116 [4] = assay: Induction of cell cycle arrest in human HCT116 cells assessed accumulation at G2/M phase at 10 uM incubated for 48 hrs by propidium iodide staining based flow cytometry (reference value: 11.88%); type: functional; how it was run: as §2
HCT-116 [5] = assay: Induction of apoptosis in human HCT116 cells assessed as induction of chromatin congregation at 1 to 10 uM incubated for 48 hrs by DAPI staining based fluorescence microscopy; type: functional, cell-based; conditions: in the assay text read “Hoechst 33342” for “DAPI”
How it was run: (§4)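 After 48 h exposure to 1, 5 or 10 μM, nuclei stained with DAPI (methods name Hoechst 33342). Chromatin condensation and nuclear pyknosis scored by fluorescence microscopy at 400× against untreated cells.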

HCT-116 [6] = assay: Induction of morphological changes in human HCT116 cells assessed as induction of cell distortion at 1 to 10 uM incubated for 48 hrs by Hoechst 33342 staining based fluorescence microscopy; type: functional
HCT-116 [7] = assay: Induction of morphological changes in human HCT116 cells assessed as induction of tensile deformation at 1 to 10 uM incubated for 48 hrs by Hoechst 33342 staining based fluorescence microscopy; type: functional, cell-based
HCT-116 [8] = assay: Induction of apoptosis in human HCT116 cells assessed as late apoptotic cells level at 10 uM incubated for 48 hrs by Annexin V-FITC and propidium iodide staining based flow cytometry; type: functional; how it was run: as §3
HCT-116 [9] = assay: Induction of cell cycle arrest in human HCT116 cells assessed reduction in accumulation at S phase at 5 to 10 uM incubated for 48 hrs by propidium iodide staining based flow cytometry; type: functional; how it was run: as §2
HCT-116 [10] = assay: Induction of morphological changes in human HCT116 cells assessed as induction of slow growth at 1 to 10 uM incubated for 48 hrs by Hoechst 33342 staining based fluorescence microscopy; type: functional, cell-based
HCT-116 [11] = assay: Induction of apoptosis in human HCT116 cells assessed as early apoptotic cells level at 10 uM incubated for 48 hrs by Annexin V-FITC and propidium iodide staining based flow cytometry; type: functional; how it was run: as §3
HCT-116 [12] = assay: Induction of apoptosis in human HCT116 cells assessed as early apoptotic cells level at 1 uM incubated for 48 hrs by Annexin V-FITC and propidium iodide staining based flow cytometry; type: functional
How it was run: (§5)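 HCT116 seeded 2 × 10⁵ cells/well, adhered overnight, then exposed to compound for 48 h. Annexin V-FITC/PI double staining, read by flow cytometry. Early apoptotic cells counted as Annexin V+/PI− (lower right quadrant), late apoptotic as Annexin V+/PI+ (upper right). Culture at 37 °C, 5% CO₂, medium with 10% FBS and penicillin/streptomycin, DMSO ≤0.1%.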

HCT-116 [13] = assay: Reduction in alpha-tubulin protein expression in human HCT116 cells at 1 to 10 uM incubated for 48 hrs by Western blot analysis; type: functional, cell-based
How it was run: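 After 48 h treatment, cells lysed in buffer of 100 mM Tris-Cl pH 6.8, 4% SDS, 20% glycerol, 200 mM β-mercaptoethanol, 1 mM PMSF, aprotinin. Lysates spun 12000g for 30 min at 4 °C and protein quantified by BCA. Proteins run on 10% SDS-PAGE, semi-dry transferred to PVDF, probed overnight at 4 °C with anti-α-tubulin 1:1000 and GAPDH 1:1000 loading control, then HRP secondary. ECL detection with densitometry.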

HCT-116 [14] = assay: Induction of apoptosis in human HCT116 cells assessed as late apoptotic cells level at 5 uM incubated for 48 hrs by Annexin V-FITC and propidium iodide staining based flow cytometry; type: functional; how it was run: as §3
[15] = Cytotoxicity against human NCM460 cells assessed as cell viability at 50 uM incubated for 72 hrs by MTT assay; type: cell-based; conditions: read-out: Activity
How it was run: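 NCM460 colon cells exposed to compound at 0.1, 1, 2, 5, 10, 20, 30, 40 and 50 μM; viability expressed as percent. Media carried penicillin G, streptomycin and 10% FBS; culture at 37 °C, 5% CO₂.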

HCT-116 [16] = assay: Induction of apoptosis in human HCT116 cells assessed as induction of […] pyknosis at 1 to 10 uM incubated for 48 hrs by DAPI staining based fluorescence microscopy; type: functional, cell-based; conditions: in the assay text read “Hoechst 33342” for “DAPI”; how it was run: as §4
HCT-116 [17] = assay: Induction of apoptosis in human HCT116 cells assessed as late apoptotic cells level at 1 uM incubated for 48 hrs by Annexin V-FITC and propidium iodide staining based flow cytometry; type: functional; how it was run: as §5
HCT-116 [18] = assay: Induction of cell cycle arrest in human HCT116 cells assessed accumulation at G2/M phase at 5 uM incubated for 48 hrs by propidium iodide staining based flow cytometry (reference value: 11.88%); type: functional; how it was run: as §2

IC50 (MDA-MB-231) [µM] | IC50 (MKN-45) [µM] | IC50 (HCT-116 [1]) [µM] | IC50 (A549) [µM] | IC50 (HepG2) [µM] | Compound | MED (Danio rerio) [µM] | also measured
> 25 | 1.49 | 15.8 | > 25 | 8.49 | COc1cc(CCc2ccc(Br)cc2)cc(OC)c1O | 2.5 to 5 | –
> 25 | 10.7 | 1.19 | 4.15 | 5.47 | COc1cc(CCc2ccc(F)cc2)cc(OC)c1O | >50 | –
6.3 | 3.81 | 3.74 | > 25 | 2.17 | COc1cc(CCc2ccncc2)cc(OC)c1O | >50 | –
1.64 | 2.06 | 2.69 | 3.64 | 2.27 | COc1cc(CCc2ccc(OC)c(OC)c2)ccc1O | >50 | –
21.1 | 24.5 | 0.25 | 2.13 | 2.19 | COc1cc(CCc2ccccc2Cl)cc(OC)c1O | 0.62 to 1.25 | Activity (HCT-116 [2]): Active; Activity (HCT-116 [3]): 34.5%; Activity (HCT-116 [4]): 82.47%; Activity (HCT-116 [5]): Active; Activity (HCT-116 [6]): Dose-dependent effect; Activity (HCT-116 [7]): Dose-dependent effect; Activity (HCT-116 [8]): 37.2%; Activity (HCT-116 [9]): Active; Activity (HCT-116 [10]): Dose-dependent effect; Activity (HCT-116 [11]): 36.9%; Activity (HCT-116 [12]): 24.8%; Activity (HCT-116 [13]): Active; Activity (HCT-116 [14]): 22.4%; viability at 72 h, 50 µM [15]: 84.4%; Activity (HCT-116 [16]): Active; Activity (HCT-116 [17]): 18.1%; Activity (HCT-116 [18]): 85.22%
8.05 | 15.4 | 3.16 | 9.13 | 11 | COc1cc(CCc2ccc([N+](=O)[O-])cc2)cc(OC)c1O | – | –
> 25 | 1.04 | 0.53 | 10.9 | 7.83 | COc1cc(CCc2ccccc2)cc(OC)c1O | 20 to 25 | –
2.52 | 20.6 | 1.86 | 13.4 | 16.1 | COc1cc(CCc2ccc(Cl)c(Cl)c2)cc(OC)c1O | 20 to 25 | –
> 25 | 0.74 | 0.33 | 22.9 | 8.78 | COc1cc(CCc2ccc(Cl)cc2)cc(OC)c1O | >50 | –
> 25 | 21.9 | 2.56 | > 25 | 2.08 | COc1ccc(CCc2ccccc2)cc1OC | >50 | –
0.92 | 3.98 | 7.89 | > 25 | > 25 | COc1ccc(CCc2ccc(F)cc2)cc1OC | >50 | –
0.082 | 3.51 | 2.29 | 2.1 | 3.76 | COc1cc(CCc2cc(OC)c(O)c(OC)c2)ccc1O [MOSCATILIN] | 2.5 to 5 | –
> 25 | 2.97 | 7.57 | 2.24 | 12.4 | COc1cc(CCc2cccc(F)c2)cc(OC)c1O | 15 to 20 | –
> 25 | 13.7 | 5.97 | > 25 | 1.6 | COc1ccc(CCc2ccc([N+](=O)[O-])cc2)cc1OC | >50 | –
> 25 | 0.66 | 3.06 | > 25 | 4.84 | COc1cc(CCc2ccccn2)cc(OC)c1O | 25 to 50 | –
1.25 | 1.52 | 0.52 | > 25 | 0.74 | COc1ccc(CCc2ccc(Cl)cc2)cc1OC | >50 | –
9.22 | > 25 | 0.88 | > 25 | 1.03 | COc1cc(CCc2ccccc2F)cc(OC)c1O | 10 to 15 | –
0.081 | > 25 | 5.26 | 4.79 | 4.05 | COc1ccc(CCc2ccc(OC)c(OC)c2)cc1O | 40 to 50 | –
> 25 | 4.46 | 2.98 | 3.84 | 6.74 | COc1cc(CCc2ccc(Cl)cc2Cl)cc(OC)c1O | 5 to 10 | –
6.87 | 0.011 | 8.78 | 3.99 | 4.77 | COc1cc(CCc2cccc(Cl)c2Cl)cc(OC)c1O | 5 to 10 | –
– | – | – | – | – | Cc1cc(C)c(/C=C2\C(=O)Nc3ccccc32)[nH]1 [SEMAXANIB] | 1.25 to 2.5 | –
> 25 | 2.04 | 6.16 | > 25 | 4.93 | COc1ccc(CCc2ccccc2Cl)cc1OC | 20 to 25 | –
> 25 | 2.48 | 14.5 | 1.74 | 2.48 | COc1ccccc1CCc1cc(OC)c(O)c(OC)c1 | 1.25 to 2.5 | –
10.5 | 11.1 | 0.93 | > 25 | 13.8 | COc1ccc(CCc2ccccn2)cc1OC | >50 | –

Compound | IC50 (MDA-MB-231) [µM] | IC50 (MKN-45) [µM] | IC50 (HCT-116 [1]) [µM] | IC50 (A549) [µM] | IC50 (HepG2) [µM] | MED (Danio rerio) [µM] | also measured
CC(C)=CCC[C@]1(C)C=Cc2c(O)c3c(c(CC=C(C)C)c2O1)O[C@]12C(=C[C@@H]4C[C@H]1C(C)(C)O[C@@]2(C/C=C(/C)C(=O)O)C4=O)C3=O [GAMBOGIC ACID] | 1.33 | 4.27 | 3.11 | 1.47 | 2.36 | – | Activity (HCT-116 [12]): 33%; Activity (HCT-116 [17]): 31.8%
